# MEKK2 mut-MEK5 – MEK5 binding signal on mutant MEKK2 PB1, primary screen, biochemical, multiplex bead flow cytometry, Alexa488-MEK5. Alexa488-MEK5 binding to MEKK2 mutant. percent response, % at 10 µM. actives 0.35% (n = 290,000); in the data active means percent response above about 24%, passing the limit was not always enough
# Dynein transport – inhibitors of GR-EGFP nuclear translocation, primary screen, dynein cargo transport inhibitor project, imaging, high-content, 3617.4 mouse cells | test concentration mostly 20 µM; stimulated with dexamethasone, 1 µM; stronger effect = lower value | z-score, hits read low | actives 0.47% (n = 220,000);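 active means plate z-score of nuclear minus cytoplasmic receptor signal below a set negative limit, without overly bright fluorescence or cell loss, cut at about -3.5 in these data, passing the limit was not always enough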;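 further: z-score of nuclear minus cytoplasmic ring GR-EGFP intensity difference per well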
#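 Also added: dexamethasone, 1.0 µM final. Medium: tet-free, stripped-serum medium. Detection: fixed, Hoechst-stained cells imaged at 10x for EGFP. Read-out: nuclear-to-cytoplasmic GR-EGFP distribution per well. Times: induction 48 h, compound 1 h, agonist 30 min.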
# ATG4B inhibitor – ATG4B protease inhibitors, primary screen, biochemical, fluorescence, uHTS | Cysteine protease ATG4B (Homo sapiens), Q9Y4P1 | ATG4B cleavage of LC3-PLA2, NBD-HPC fluorescence, 1 h | inhibition, % at 8.33 µM | actives 0.51% (n = 340,000) | AID 504462, 2011; in the data active means inhibition above about 40%
# Target sequence (Q9Y4P1 whole entry, looked up): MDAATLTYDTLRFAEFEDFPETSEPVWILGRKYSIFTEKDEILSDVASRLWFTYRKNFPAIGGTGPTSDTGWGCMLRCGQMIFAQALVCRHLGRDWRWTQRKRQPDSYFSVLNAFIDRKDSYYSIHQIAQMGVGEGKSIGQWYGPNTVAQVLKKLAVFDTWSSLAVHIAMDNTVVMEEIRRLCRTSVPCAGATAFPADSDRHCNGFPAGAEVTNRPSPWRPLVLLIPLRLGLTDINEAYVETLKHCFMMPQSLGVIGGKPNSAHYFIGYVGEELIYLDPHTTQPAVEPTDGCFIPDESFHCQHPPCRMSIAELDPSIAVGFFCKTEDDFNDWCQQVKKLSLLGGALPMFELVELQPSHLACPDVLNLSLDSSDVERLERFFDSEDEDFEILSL
# MEKK3 PB1 HTS – modulators of MEKK3-MEK5 PB1 binding, primary screen, biochemical, wildtype MEKK3, multiplex bead flow cytometry, Alexa488-MEK5. bead-based flow cytometry, Alexa488-MEK5 binding to MEKK3; actives lie on both sides; 0 = blocked by unlabeled MEK5, 100 = vehicle. binding response (% of control), % at 10 µM. actives 1.4% (n = 290,000). AID 1529, 2009;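 active means binding response more than 3 SD above or below the average of its plate-row segment, actives on both sides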;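 further: Alexa488 bead fluorescence after subtracting the streptavidin-only scavenger bead signal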
# MEKK2wt PB1 HTS – modulators of MEK5 binding to wildtype MEKK2, primary screen, biochemical, multiplex bead flow cytometry, Alexa488-MEK5; Mitogen-activated protein kinase kinase kinase 2 (Homo sapiens), Q9Y2U5; Alexa488-MEK5 binding to MEKK2 WT; actives lie on both sides; binding response (% of control), % at 10 µM; actives 1.1% (n = 290,000); AID 1531, 2009; in the data active means binding response below about 67% or above about 130%
# Beta2AR agonist – beta2AR agonists driving receptor internalization, primary screen, cell-based, FAP fluorogen, flow cytometry; Beta-2 adrenergic receptor (Homo sapiens), P07550; Am2.2-beta2AR cells; response, % (test concentration not listed); actives 0.43% (n = 340,000); AID 504454, 2011;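 active means response above a set limit, near 3 SD of response in nonfluorescent compounds, cut at about 42% in these data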
# MEKK2wt confirm – modulators of MEK5 binding to wildtype MEKK2, confirmation, biochemical, single concentration, multiplex bead flow cytometry | actives 2.4% (n = 5,900) | Alexa488-MEK5 binding to MEKK2 WT; actives lie on both sides | shares compounds with MEKK3 PB1 HTS | binding response (% of control), % at 10 µM; in the data active means binding response below about 16% or above about 210%; inactive means in between
# MEKK2mut confirm – mutant MEKK2 PB1-MEK5 binding signal retest – biochemical, single concentration, multiplex bead flow cytometry, confirmation. shares compounds with MEKK3 PB1 HTS. Alexa488-MEK5 binding to MEKK2 mutant. percent response, % at 10 µM. actives 2% (n = 5,900). AID 1893, 2009; in the data active means percent response mostly above about 71%, no sharp cut-off; inactive means mostly below about 38%;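 further: higher means compound restores mutant binding toward wildtype level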
# MEKK3 confirm – MEKK3 wild-type PB1 binding to MEK5, inhibitors, confirmation, biochemical, bead multiplex flow cytometry, single concentration, wildtype; actives 1.8% (n = 5,900); binding response (% of control), % at 10 µM; Alexa488-MEK5 binding to MEKK3; stronger effect = lower value; shares compounds with MEKK3 PB1 HTS;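 active means binding response below 72% of control, or above a set upper limit, though filed actives all read lower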
# Hits are given with their value; n = inactive; x = no result shown; ! = repeats disagree; [ ] = remark or other dose. Hits are enriched below; roughly 2.9% of the tested compounds scored in any of these assays.
SMILES,MEKK2 mut-MEK5,Dynein transport,ATG4B inhibitor,MEKK3 PB1 HTS,MEKK2wt PB1 HTS,Beta2AR agonist,MEKK2wt confirm,MEKK2mut confirm,MEKK3 confirm
O=C(O)c1cc(N/N=C/c2ccc(OCc3ccccc3)cc2)ccc1Cl,134,n,n,n,186,n,n,n,n
CCOc1ccc(Nc2c3ccccc3nc3ccccc23)cc1,n,n,n,n,149,52,n,n,n
O=C(CSc1nc(-c2ccccc2)nc2ccccc12)Nc1cccc(C(=O)O)c1,n,n,n,4.0[inhibitor],6.0[inhibitor],n,n,n,n
COc1ccc(Nc2nc(C)c3ccccc3n2)cc1,n,n,n,n,140,n,n,n,n
C/C=C(/C)C(=O)OC1CC(C)(C)C[C@H]2C3=CC[C@@H]4[C@@]5(C)CCC(O[C@@H]6O[C@@H](C(=O)O)[C@@H](O)C(O[C@@H]7OC[C@H](O)[C@@H](O)[C@@H]7O[C@@H]7OC(CO)C(O)[C@@H](O)[C@@H]7O)C6O[C@@H]6OC(CO)C(O)C(O)C6O)[C@@](C)(CO)[C@@H]5CC[C@]4(C)[C@]3(C)CC(O)[C@@]12CO (stereo partly specified),x,x,n,x,x,n,x,x,x
CCOC(=O)c1c(CSc2nc(C)cc(C)c2C#N)n(C)c2cc(Br)c(OC(C)=O)cc12,n,n,n,n,n,n,x,x,x
O=S(=O)(c1ccc(F)cc1)c1nc(-c2ccco2)oc1Nc1ccc(F)cc1,n,n,n,137,n,n,n,n,n
CCNc1oc(-c2cccc3ccccc23)nc1C#N,n,n,n,n,n,n,x,x,x
CCn1nc(C)c(NC(=O)CC23CC4CC(CC(C4)C2)C3)c1C,n,n,n,n,n,n,x,x,x
CCOc1ccc(NC(=O)C2CC(=O)N(CCc3ccc(OC)c(OC)c3)C2)cc1OCC (stereo unspecified),x,x,n,x,x,n,x,x,x
CC(C)[C@H](NC(=O)c1cccc(S(=O)(=O)N2CCOCC2)c1)C(=O)Nc1nc2ccccc2s1,n,n,n,n,n,n,x,x,x
COc1ccccc1C(c1nnnn1Cc1ccco1)N1CCN(c2cccc(C)c2C)CC1 (stereo unspecified),n,n,n,49[inhibitor],n,n,n,n,n
O=C(COC(=O)Cn1cnc2ccccc21)Nc1ccc(OC(F)F)cc1,x,x,n,x,x,n,x,x,x
Cc1ccc(Nc2c(O)nc[nH]c2=O)cc1,x,x,n,x,x,n,x,x,x
O=C(OCCC1Oc2cccnc2NC1=O)c1ccc(F)cc1 (stereo unspecified),n,n,n,n,n,n,x,x,x
CN1CCc2c(sc(NC(=O)c3ccc4ccccc4c3)c2C(N)=O)C1,n,x,x,n,135,n,n,n,n
CCOC(=O)C1=C(COC(=O)CCc2ccccc2)NC(=O)NC1C (stereo unspecified),x,x,n,x,x,n,x,x,x
COc1ccccc1N(CC(=O)NCC1CCCO1)C(=O)CNS(=O)(=O)c1ccc(C)cc1 (stereo unspecified),n,n,n,n,n,n,x,x,x
O=S(=O)(O)c1ccc2c(c1)C(C(Cl)(Cl)Cl)OC(C(Cl)(Cl)Cl)O2 (stereo unspecified),x,x,n,x,x,n,x,x,x
O=C(CN1CCCc2ccccc21)N/N=C/c1ccccc1O,n,n,n,128.0,n,n,n,n,n
CCOc1ccccc1NC(=O)CC1SC(=N)N(c2ccccc2)C1=O (stereo unspecified),n,n,x,139.0,n,x,n,n,n
CCc1c(C)nc2c(Br)cccc2c1SCCC#N,n,n,n,143.0,n,n,n,n,n

# Compound activity from PubChem.
